Screening results deposited in PubChem by several laboratories.
Rows were chosen to be rich in hits. Some 3% of all compounds tested hit in one or more screens of this group.
Apaf1 inhib = inhibitors of human Apaf-1 apoptosome, primary screen, biochemical, DEVD-Rh110 fluorescence, uHTS; Apoptotic protease-activating factor 1 (Homo sapiens), O14727; reconstituted apoptosome caspase-3 activity; inhibition, % at 20 µM; 0.71% of 330,000 active; AID 489030, 2010; active = inhibition of at least 40% at 20 µM;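 note: plate controls were DMSO wells for no effect and DEVD-CHO caspase inhibitor wells for full effect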
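Assay system: Apoptosome proteins | Medium: pH 7.5 Hepes buffer with CHAPS, BSA, DTT | Also added: Cytochrome c and DEVD-Rh110 substrate | Times: 30 min plus 50 min, RT | Detection: Rhodamine 110 fluorescence at Ex 480/Em 540 nm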
MEKK2wt PB1 HTS = modulators of MEK5 binding to wildtype MEKK2, primary screen, biochemical, multiplex bead flow cytometry, Alexa488-MEK5; Mitogen-activated protein kinase kinase kinase 2 (Homo sapiens), Q9Y2U5; Alexa488-MEK5 binding to MEKK2 WT; actives lie on both sides; 1.1% of 290,000 active; binding response (% of control), % at 10 µM; in the data active = binding response below about 67% or above about 130%
UBC13 polyUb = UBC13 polyubiquitin chain formation inhibitors, primary screen, biochemical, TR-FRET, uHTS; AID 485273, 2010; inhibition, % at 20 µM; 0.47% of 330,000 active; Ubiquitin-conjugating enzyme E2 N (Homo sapiens), P61088; in the data active = inhibition above about 45%, passing the limit was not always enough
MEKK2 mut-MEK5 = MEK5 binding signal on mutant MEKK2 PB1, primary screen, biochemical, multiplex bead flow cytometry, Alexa488-MEK5; Alexa488-MEK5 binding to MEKK2 mutant; percent response, % at 10 µM; 0.35% of 290,000 active; AID 1530, 2009; in the data active = percent response above about 24%, passing the limit was not always enough
MEKK3 PB1 HTS = modulators of MEKK3-MEK5 PB1 binding, primary screen, biochemical, wildtype MEKK3, multiplex bead flow cytometry, Alexa488-MEK5. bead-based flow cytometry, Alexa488-MEK5 binding to MEKK3; actives lie on both sides; 0 = blocked by unlabeled MEK5, 100 = vehicle. 1.4% of 290,000 active. AID 1529, 2009. binding response (% of control), % at 10 µM;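 active = binding response more than 3 SD above or below the average of its plate-row segment, actives on both sides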;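 note: Alexa488 bead fluorescence after subtracting the streptavidin-only scavenger bead signal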
Target sequence (Q99759 whole entry, looked up): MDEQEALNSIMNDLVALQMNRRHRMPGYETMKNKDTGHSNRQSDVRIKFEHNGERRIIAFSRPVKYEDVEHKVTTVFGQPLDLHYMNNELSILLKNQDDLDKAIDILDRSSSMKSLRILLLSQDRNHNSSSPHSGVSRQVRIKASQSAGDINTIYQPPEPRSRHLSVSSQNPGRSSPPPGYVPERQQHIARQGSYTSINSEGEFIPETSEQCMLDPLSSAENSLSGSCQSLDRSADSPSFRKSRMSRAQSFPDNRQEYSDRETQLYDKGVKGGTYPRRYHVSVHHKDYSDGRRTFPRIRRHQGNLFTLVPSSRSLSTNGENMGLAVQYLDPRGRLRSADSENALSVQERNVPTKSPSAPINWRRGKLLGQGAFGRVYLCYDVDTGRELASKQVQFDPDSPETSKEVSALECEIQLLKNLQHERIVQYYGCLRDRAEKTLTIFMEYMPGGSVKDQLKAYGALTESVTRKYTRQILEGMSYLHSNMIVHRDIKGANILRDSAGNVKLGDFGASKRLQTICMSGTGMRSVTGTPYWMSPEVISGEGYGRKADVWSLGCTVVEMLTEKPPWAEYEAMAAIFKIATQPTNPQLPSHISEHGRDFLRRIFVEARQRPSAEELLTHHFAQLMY
UCH37 DUB inh = inhibitors of human UCH37 deubiquitinase, primary screen, biochemical, Ub-AMC cleavage, fluorescence; Ubiquitin carboxyl-terminal hydrolase isozyme L5 (Homo sapiens), Q9Y5K5; 0.33% of 330,000 active; purified proteasome/UCH37; inhibition, % (concentration not given with the values);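 active = mean inhibition over replicate wells above about 20%, limit read from the data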;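 note: 0% = compound-free wells with enzyme and 100% = wells lacking proteasome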
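Material: human UCH37 enzyme supplied as purified proteasome complex / Amount: 0.15 nM proteasome as dispensed / Buffer or medium: pH 7.4 Tris-HCl (50 mM) with ovalbumin, ATP-MgCl2, DTT / Times: preincubation 30 min, reaction 25 min, room temperature / Technique: AMC fluorescence from Ub-AMC cleavage, excitation 355 nm, emission 460 nm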
MEKK2wt confirm = modulators of MEK5 binding to wildtype MEKK2, confirmation, biochemical, single concentration, multiplex bead flow cytometry. shares compounds with MEKK3 PB1 HTS. Alexa488-MEK5 binding to MEKK2 WT; actives lie on both sides. binding response (% of control), % at 10 µM. 2.4% of 5,900 active; in the data active = binding response below about 16% or above about 210%; inactive = in between
MEKK2mut confirm = mutant MEKK2 PB1-MEK5 binding signal retest – biochemical, single concentration, multiplex bead flow cytometry, confirmation; percent response, % at 10 µM; 2% of 5,900 active; Alexa488-MEK5 binding to MEKK2 mutant; shares compounds with MEKK3 PB1 HTS; in the data active = percent response mostly above about 71%, no sharp cut-off; inactive = mostly below about 38%;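 note: higher means compound restores mutant binding toward wildtype level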
MEKK3-MEK5 inh = MEKK3 wild-type PB1 binding to MEK5, inhibitors, confirmation, biochemical, bead multiplex flow cytometry, single concentration, wildtype; shares compounds with MEKK3 PB1 HTS; Alexa488-MEK5 binding to MEKK3; active compounds read low; binding response (% of control), % at 10 µM; 1.8% of 5,900 active; AID 1894, 2009;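 active = binding response below 72% of control, or above a set upper limit, though filed actives all read lower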;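 note: 100% = DMSO only wells and 0% = binding blocked by excess unlabeled MEK5; lower values mean stronger disruption of MEK5 binding to MEKK3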
The depositor's hits bear a star; . = no result given; [ ] = remark or other dose.

SMILES	Apaf1 inhib	MEKK2wt PB1 HTS	UBC13 polyUb	MEKK2 mut-MEK5	MEKK3 PB1 HTS	UCH37 DUB inh	MEKK2wt confirm	MEKK2mut confirm	MEKK3-MEK5 inh
CCC(=O)Nc1nc2ccccc2n1Cc1ccc(C)cc1	5	100	13	2	100	4	.	.	.
Cc1ccc2c(c1)c1c(n2CC(O)CN2CCC(C)CC2)CCCC1 (centres undefined)	-22	125	14	21	102	5	.	.	.
COC(=O)c1ccccc1-c1ccc(/C=N/Nc2nc(N3CCCC3)nc(N3CCCC3)n2)o1	15	95	-4	-7	98	.	.	.	.
COc1ccccc1-n1c(CNc2c(C)cccc2C)nnc1SCC(=O)N1CCOCC1	.	120	.	5	122*	4	102	-1	104
Cc1ccc(C)c(N2CCN(CCCNC(=O)Cn3cccc3C(=O)c3ccccc3)CC2)c1	12	176*	30	45	111	1	129	13	104
CCc1nnc(NC(=O)c2sc3nc4c(cc3c2N)CCCCCC4)s1	7	113	4	2	120	-71	.	.	.
Cc1c(C)n(C)c2ccc(C(=O)NCCCN3CCOCC3)cc12	0	103	11	6	99	-2	.	.	.
CC(=NNC(=O)c1ccc(OC2OCCOC2Oc2ccc(C(=O)NN=C(C)c3ccncc3)cc2)cc1)c1ccncc1 (centres undefined)	.	.	.	.	.	8	.	.	.
Cn1c(=O)c([N+](=O)[O-])c(NCCc2ccccc2)c2ccccc21	16	106	15	1	129*	5	105	5	107
Cc1ccc2[nH]c(=O)c(CN(Cc3cccnc3)Cc3nnnn3CCN3CCOCC3)cc2c1	2	2.0*[inhibitor]	-10	-41	2.0*[inhibitor]	-7	101	1	101
CN(CCC#N)C(=O)COC(=O)c1ccc2c(=O)n3c(nc2c1)CCC3	-3	111	6	0	128*	-11	98	-1	99
O=C(c1sc(N2CCOCC2)nc1-c1ccccc1)N1CCCCC1	8	104	-7	0	131*	3	98	4	104
CCOc1ncccc1C(=O)NCCc1ccc(Cl)cc1	11	100	-4	10	104	0	.	.	.
O=C(OCCN=C1NS(=O)(=O)c2ccccc21)c1ccccc1	-3	127	8	7	122*	2	103	2	104
COC(=O)c1ccc(CSc2nc3ccccc3c(=O)n2-c2ccccc2)o1	17	96	8	-2	102	-1	.	.	.
COc1ccc(-n2c(C)cc(-c3csc(N)n3)c2C)cc1	9	98	6	2	128*	5	106	4	98
O=C(CSc1nc2cc(S(=O)(=O)N3CCOCC3)ccc2o1)NC1CCCc2ccccc21 (centres undefined)	6	3.0*[inhibitor]	-4	-21	2.0*[inhibitor]	3	98	0	101
FC(F)(F)c1nnc2ccc(N3CCCC3)nn12	-7	108	-2	5	103	2	.	.	.
Cc1ccc(CN2C(=O)CCC2C(=O)N2CCN(c3ccccc3)CC2)cc1 (centres undefined)	-4	6.0*[inhibitor]	-11	-46	4.0*[inhibitor]	5	108	10	106
COc1cc(OC)cc(C(=O)N[C@H](C(=O)OCC(N)=O)C(C)C)c1	9	96	6	-2	100	1	.	.	.
O=S(=O)(NCC1COc2ccccc2O1)c1ccc2ccccc2c1 (centres undefined)	11	104	-1	-1	104	-1	.	.	.
O=C(NCc1ccco1)c1ccc(Cn2c(=O)c3ccccc3n(Cc3ccc(Cl)cc3)c2=O)cc1	21	122	-12	8	133*	1	108	3	105
Fc1cccc(Nc2ncnc3[nH]ncc23)c1	-8	104	10	0	103	0	.	.	.
CN1CCN(Cn2cc(/C=C/C(=O)c3ccccc3)c3ccccc32)CC1	-2	142*	15	18	104	.	111	1	101
Cc1[nH]c2ccccc2c1C(=O)COC(=O)Cn1cnc2ccccc21	-9	120	-2	55*	102	0	107	7	103
SMILES	Apaf1 inhib	MEKK2wt PB1 HTS	UBC13 polyUb	MEKK2 mut-MEK5	MEKK3 PB1 HTS	UCH37 DUB inh	MEKK2wt confirm	MEKK2mut confirm	MEKK3-MEK5 inh
CCOC(=O)c1sc(=S)sc1SCc1cccc(C(F)(F)F)c1	9	109	-6	2	105	2	.	.	.
Cc1cccc(OCC(=O)N/N=C/c2ccccc2C(=O)O)c1	-17	114	-1	1	132*	.	104	-1	103
COc1ccccc1NC(=O)C(=O)NN=Cc1cccs1	.	.	.	.	.	8	.	.	.
C=CCc1ccc(OCCOc2ccc(/C=N/n3cnnc3)cc2OCC)c(OC)c1	0	116	7	27*	111	.	101	-7	104
CCCn1c(=O)c2ccccc2n2c(SCc3nc4ccccc4s3)nnc12	11	-2.0*[inhibitor]	-3	-26	1.0*[inhibitor]	0	103	2	106
O=C(Nc1cccc(Cl)c1)Nc1cc(S(=O)(=O)N2CCCCC2)ccc1Cl	5	131	-13	78*	102	1	124	1	103
Cc1cc(O)c(Sc2ncn[nH]2)cc1NS(=O)(=O)c1ccc(Cl)cc1	-1	.	6	.	.	3	.	.	.
C#CCOCCOCCOCCNc1nc(N2CCN(C(=O)[C@H]([C@@H](C)CC)n3cc([C@@H](N)CC(C)C)nn3)CC2)nc(N2CCN(C(=O)[C@H](Cc3ccc(O)cc3)n3cc([C@@H](N)CC(C)C)nn3)CC2)n1	-5	150*	33	35	112	5	150	30	108
CC(=O)C1=C(O)C(=O)N(Cc2ccccc2)C1c1ccc(Cl)cc1 (centres undefined)	-2	106	4	3	104	5	.	.	.
